Structures are written as SMILES. In brackets after ≈: the same amount, converted by molar mass.

Common to all, as to assay type: functional
One experiment has as its system Pseudomonas aeruginosa. As to the kind of experiment: Minimum inhibitory concentration against Pseudomonas aeruginosa UI-18. Particulars: Pseudomonas aeruginosa; read-out: MIC. The method in brief:
(§1)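 Standard microdilution method against a panel of five Gram-negative and five Gram-positive bacterial strains. The MIC (µg/mL) was recorded for each strain.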

For another experiment, the system named is Streptococcus pneumoniae. Nature of the experiment: Minimum inhibitory concentration against Streptococcus pneumoniae SV-1. Particulars: Streptococcus pneumoniae; read-out: MIC. The gist of the method:
as §1

The subject of experiment [1] is Staphylococcus aureus. Nature of the experiment: Minimum inhibitory concentration against Staphylococcus aureus H-228. Particulars: Staphylococcus aureus; read-out: MIC. The method in brief: as §1
A further experiment concerns Providencia rettgeri. Nature of the experiment: Minimum inhibitory concentration against Providencia rettgeri M-1771. Particulars: Providencia rettgeri; read-out: MIC. The method in brief:
as §1

For another experiment, the system named is Escherichia coli. As to the kind of experiment: Minimum inhibitory concentration against Escherichia coli Vogel. Particulars: Escherichia coli; read-out: MIC. The gist of the method:
as §1

The test system of the next experiment is Klebsiella pneumoniae. Nature of the experiment: Minimum inhibitory concentration against Klebsiella pneumoniae MGH-2. Particulars: Klebsiella pneumoniae; read-out: MIC. The gist of the method: as §1
Experiment [2] relates to Staphylococcus aureus. As to the kind of experiment: Minimum inhibitory concentration against Staphylococcus aureus UC-76. Particulars: Staphylococcus aureus; read-out: MIC. The gist of the method: as §1
For a further experiment, the system named is Enterobacter cloacae. Nature of the experiment: Minimum inhibitory concentration against […] MA-2646. Particulars: Enterobacter cloacae; read-out: MIC. The method in brief: as §1
In a further experiment the test system is Enterococcus faecalis. As to the kind of experiment: Minimum inhibitory concentration against […] MGH-2. Particulars: Enterococcus faecalis; read-out: MIC. The gist of the method: as §1
In another experiment the test system is Streptococcus pyogenes. Nature of the experiment: Minimum inhibitory concentration against Streptococcus pyogenes C-203. Particulars: Streptococcus pyogenes; read-out: MIC. The gist of the method: as §1
Experiment [3] relates to Mus musculus. As to the kind of experiment: Median protective dose determined in acute lethal system infection caused by Escherichia coli vogel in CD-1 mice (single dose sc). Particulars: read-out: PD50. The method in brief:
(§2)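 Acute lethal systemic infection in female Charles River CD-1 mice; compound given once, orally (po) or subcutaneously (sc), at the time of challenge. Median protective dose (PD50, mg/kg) derived from survival.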

Experiment [4] is filed under the species Mus musculus. Nature of the experiment: Median protective dose determined in acute lethal system infection caused by Escherichia coli vogel in CD-1 mice (single dose perorally). Particulars: po, read-out: PD50. The gist of the method: as §2

On to `NCc1cccc(C2CN(c3nc4c(cc3F)c(=O)c(C(=O)O)cn4C3CC3)CC2N)c1` (trans isomer), for which the MIC in the experiment with Pseudomonas aeruginosa came to 3.1 µg/mL (≈ 7.09 µM); in the experiment on Streptococcus pneumoniae it was 0.2 µg/mL (≈ 0.457 µM); with Staphylococcus aureus [1], 3.1 µg/mL (≈ 7.09 µM); with Providencia rettgeri it was 1.6 µg/mL (≈ 3.66 µM); in the experiment with Escherichia coli it was 0.8 µg/mL (≈ 1.83 µM); with Klebsiella pneumoniae, 0.8 µg/mL (≈ 1.83 µM). Further, the MIC in the experiment with Staphylococcus aureus [2] was determined as 0.4 µg/mL (≈ 0.914 µM); with Enterobacter cloacae, 0.8 µg/mL (≈ 1.83 µM); with Enterococcus faecalis it was 0.8 µg/mL (≈ 1.83 µM); in the experiment with Streptococcus pyogenes it was 0.2 µg/mL (≈ 0.457 µM).

Turning to `Nc1c(F)c(N2CC(N)C(c3ccc(F)cc3)C2)c(F)c2c1c(=O)c(C(=O)O)cn2C1CC1` (trans isomer), the MIC was 1.6 µg/mL (≈ 3.49 µM) in the experiment with Pseudomonas aeruginosa; 0.1 µg/mL (≈ 0.218 µM) in the experiment with Streptococcus pneumoniae; 0.025 µg/mL (≈ 0.0545 µM) in the experiment with Staphylococcus aureus [1]; 0.2 µg/mL (≈ 0.436 µM) in the experiment on Providencia rettgeri; 0.1 µg/mL (≈ 0.218 µM) with Escherichia coli; 0.1 µg/mL (≈ 0.218 µM) in the experiment on Klebsiella pneumoniae. Besides, the minimal inhibitory concentration (MIC) was determined as 0.013 µg/mL (≈ 0.0284 µM) in the experiment with Staphylococcus aureus [2], 0.1 µg/mL (≈ 0.218 µM) in the experiment with Enterobacter cloacae, 0.1 µg/mL (≈ 0.218 µM) in the experiment on Enterococcus faecalis and 0.1 µg/mL (≈ 0.218 µM) in the experiment on Streptococcus pyogenes.

For `NC1CN(c2c(F)cc3c(=O)c(C(=O)O)cn(C4CC4)c3c2F)CC1c1ccc(Cl)c(Cl)c1` (trans isomer), the MIC with Pseudomonas aeruginosa was determined as 1.6 µg/mL (≈ 3.24 µM); in the experiment with Streptococcus pneumoniae it was 0.1 µg/mL (≈ 0.202 µM); in the experiment with Staphylococcus aureus [1], 0.05 µg/mL (≈ 0.101 µM); in the experiment on Providencia rettgeri, 0.2 µg/mL (≈ 0.405 µM); in the experiment on Escherichia coli, 0.1 µg/mL (≈ 0.202 µM); with Klebsiella pneumoniae, 0.2 µg/mL (≈ 0.405 µM). Also, the MIC with Staphylococcus aureus [2] was 0.013 µg/mL (≈ 0.0263 µM); with Enterobacter cloacae, 0.2 µg/mL (≈ 0.405 µM); with Enterococcus faecalis it was 0.1 µg/mL (≈ 0.202 µM); in the experiment with Streptococcus pyogenes, 0.1 µg/mL (≈ 0.202 µM).

`NCC1CN(c2c(F)c(N)c3c(=O)c(C(=O)O)cn(C4CC4)c3c2F)CC1c1ccc(N)cc1` (trans isomer): the minimum inhibitory concentration (MIC) with Pseudomonas aeruginosa is 0.8 µg/mL (≈ 1.7 µM); in the experiment with Streptococcus pneumoniae, 0.013 µg/mL (≈ 0.0277 µM); in the experiment on Staphylococcus aureus [1] it was 0.025 µg/mL (≈ 0.0532 µM); in the experiment with Providencia rettgeri it was 0.2 µg/mL (≈ 0.426 µM); with Escherichia coli it was 0.1 µg/mL (≈ 0.213 µM); in the experiment on Klebsiella pneumoniae, 0.2 µg/mL (≈ 0.426 µM). The minimal inhibitory concentration (MIC) in the experiment on Staphylococcus aureus [2] is 0.006 µg/mL (≈ 0.0128 µM); in the experiment on Enterobacter cloacae, 0.1 µg/mL (≈ 0.213 µM); in the experiment on Enterococcus faecalis, 0.025 µg/mL (≈ 0.0532 µM); in the experiment on Streptococcus pyogenes, 0.025 µg/mL (≈ 0.0532 µM).

For `CCOC(=O)C1CC1C1CN(c2cc3c(cc2F)c(=O)c(C(=O)O)cn3C2CC2)CC1N` (trans isomer), the MIC in the experiment with Pseudomonas aeruginosa was found to be 3.1 µg/mL (≈ 6.99 µM); in the experiment on Streptococcus pneumoniae, 0.8 µg/mL (≈ 1.8 µM); with Staphylococcus aureus [1], 1.6 µg/mL (≈ 3.61 µM); in the experiment with Providencia rettgeri, 0.8 µg/mL (≈ 1.8 µM); with Escherichia coli, 0.2 µg/mL (≈ 0.451 µM); in the experiment with Klebsiella pneumoniae, 0.4 µg/mL (≈ 0.902 µM). In addition, the MIC in the experiment on Staphylococcus aureus [2] worked out at 0.2 µg/mL (≈ 0.451 µM); in the experiment on Enterobacter cloacae, 0.2 µg/mL (≈ 0.451 µM); in the experiment on Enterococcus faecalis, 0.8 µg/mL (≈ 1.8 µM); in the experiment with Streptococcus pyogenes, 0.8 µg/mL (≈ 1.8 µM).

For `NC1CN(c2c(F)cc3c(=O)c(C(=O)O)cn(C4CC4)c3c2F)CC1c1ccc(O)cc1` (trans isomer), the MIC in the experiment on Pseudomonas aeruginosa stood at 1.6 µg/mL (≈ 3.62 µM); in the experiment on Streptococcus pneumoniae it was 0.1 µg/mL (≈ 0.227 µM); with Staphylococcus aureus [1], 0.1 µg/mL (≈ 0.227 µM); with Providencia rettgeri, 0.2 µg/mL (≈ 0.453 µM); in the experiment with Escherichia coli it was 0.1 µg/mL (≈ 0.227 µM); in the experiment with Klebsiella pneumoniae it was 0.1 µg/mL (≈ 0.227 µM). Also, the MIC in the experiment on Staphylococcus aureus [2] turned out to be 0.025 µg/mL (≈ 0.0566 µM); in the experiment with Enterobacter cloacae it was 0.1 µg/mL (≈ 0.227 µM); in the experiment with Enterococcus faecalis, 0.1 µg/mL (≈ 0.227 µM); in the experiment on Streptococcus pyogenes, 0.1 µg/mL (≈ 0.227 µM). Moreover, the ED50 in the experiment on Mus musculus [3] came to 50 mg/kg; in the experiment listed under Mus musculus [4], 100 mg/kg.

Regarding `NCC1CN(c2c(F)c(N)c3c(=O)c(C(=O)O)cn(C4CC4)c3c2F)CC1c1ccccc1` (trans isomer), the minimal inhibitory concentration (MIC) with Pseudomonas aeruginosa came out at 0.8 µg/mL (≈ 1.76 µM); in the experiment on Streptococcus pneumoniae, 0.003 µg/mL (≈ 0.0066 µM); in the experiment with Staphylococcus aureus [1] it was 0.006 µg/mL (≈ 0.0132 µM); in the experiment with Providencia rettgeri, 0.1 µg/mL (≈ 0.22 µM); in the experiment on Escherichia coli, 0.025 µg/mL (≈ 0.055 µM); in the experiment with Klebsiella pneumoniae, 0.05 µg/mL (≈ 0.11 µM). Further, the MIC in the experiment on Staphylococcus aureus [2] is 0.003 µg/mL (≈ 0.0066 µM); in the experiment on Enterobacter cloacae, 0.05 µg/mL (≈ 0.11 µM); in the experiment on Enterococcus faecalis, 0.013 µg/mL (≈ 0.0286 µM); in the experiment with Streptococcus pyogenes it was 0.006 µg/mL (≈ 0.0132 µM).

For the molecule `NCc1cccc(C2CN(c3c(F)cc4c(=O)c(C(=O)O)cn(C5CC5)c4c3F)CC2CN)c1` (trans isomer), the MIC in the experiment on Pseudomonas aeruginosa stood at 6.3 µg/mL (≈ 13.4 µM); in the experiment on Streptococcus pneumoniae, 0.2 µg/mL (≈ 0.427 µM); with Staphylococcus aureus [1], 1.6 µg/mL (≈ 3.42 µM); in the experiment with Providencia rettgeri, 3.1 µg/mL (≈ 6.62 µM); with Escherichia coli it was 1.6 µg/mL (≈ 3.42 µM); in the experiment on Klebsiella pneumoniae it was 1.6 µg/mL (≈ 3.42 µM). Further, the MIC with Staphylococcus aureus [2] is 0.2 µg/mL (≈ 0.427 µM); with Enterobacter cloacae it was 1.6 µg/mL (≈ 3.42 µM); in the experiment on Enterococcus faecalis it was 0.8 µg/mL (≈ 1.71 µM); in the experiment with Streptococcus pyogenes, 0.1 µg/mL (≈ 0.213 µM).

Turning to `NC1CN(c2nc3c(cc2F)c(=O)c(C(=O)O)cn3C2CC2)CC1c1ccc(F)cc1` (trans isomer), the MIC in the experiment with Pseudomonas aeruginosa was determined as 1.6 µg/mL (≈ 3.75 µM); in the experiment on Streptococcus pneumoniae, 0.2 µg/mL (≈ 0.469 µM); in the experiment with Staphylococcus aureus [1], 0.1 µg/mL (≈ 0.235 µM); in the experiment with Providencia rettgeri, 0.4 µg/mL (≈ 0.938 µM); in the experiment on Escherichia coli it was 0.1 µg/mL (≈ 0.235 µM); in the experiment on Klebsiella pneumoniae, 0.2 µg/mL (≈ 0.469 µM). Besides, the minimal inhibitory concentration (MIC) in the experiment with Staphylococcus aureus [2] turned out to be 0.025 µg/mL (≈ 0.0586 µM); with Enterobacter cloacae it was 0.1 µg/mL (≈ 0.235 µM); in the experiment with Enterococcus faecalis it was 0.1 µg/mL (≈ 0.235 µM); with Streptococcus pyogenes, 0.2 µg/mL (≈ 0.469 µM). Besides, the ED50 in the experiment on Mus musculus [3] turned out to be 9 mg/kg; in the experiment filed under Mus musculus [4], 18 mg/kg.

The values are drawn from ChEMBL document CHEMBL1126564, “Synthesis and antimicrobial evaluation of a series of 7-[3-amino (or aminomethyl)-4-aryl (or cyclopropyl)-1-pyrrolidinyl]-4-quinolone- and -1,8-naphthyridone-3-carboxylic acids” (1993).
